Series [1] concerns the target T1, recombinant human (rh) ECE-1 (Homo sapiens, UniProt P42892).
T1 sequence (P42892 1-770): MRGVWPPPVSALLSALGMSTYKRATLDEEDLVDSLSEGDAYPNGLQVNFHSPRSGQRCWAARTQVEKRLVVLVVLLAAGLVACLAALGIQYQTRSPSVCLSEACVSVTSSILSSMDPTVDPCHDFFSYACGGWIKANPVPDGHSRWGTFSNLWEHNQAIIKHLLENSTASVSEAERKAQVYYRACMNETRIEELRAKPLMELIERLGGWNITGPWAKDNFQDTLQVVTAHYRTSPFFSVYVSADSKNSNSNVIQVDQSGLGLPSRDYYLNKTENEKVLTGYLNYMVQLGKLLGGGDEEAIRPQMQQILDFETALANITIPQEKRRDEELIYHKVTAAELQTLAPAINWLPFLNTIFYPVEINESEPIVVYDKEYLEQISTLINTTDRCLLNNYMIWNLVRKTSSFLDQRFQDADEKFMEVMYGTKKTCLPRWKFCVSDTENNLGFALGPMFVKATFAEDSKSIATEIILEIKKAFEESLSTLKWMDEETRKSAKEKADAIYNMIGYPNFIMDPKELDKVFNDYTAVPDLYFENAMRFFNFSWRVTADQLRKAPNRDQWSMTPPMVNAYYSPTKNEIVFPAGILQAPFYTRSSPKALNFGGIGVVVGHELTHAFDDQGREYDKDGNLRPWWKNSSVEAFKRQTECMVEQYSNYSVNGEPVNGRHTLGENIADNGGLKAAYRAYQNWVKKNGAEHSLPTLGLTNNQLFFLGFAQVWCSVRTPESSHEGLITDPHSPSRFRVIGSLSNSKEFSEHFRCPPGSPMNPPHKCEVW
Nature of the series: Peptide degradation by rhECE-1. It counts as biochemical. Conditions: for Degradation of peptide by 83 nM rhECE-1 at pH 5.5 or 7.4: 50 mM MES-KOH pH 5.5 or 50 mM Tris-HCl pH 7.4, up to 480 min. A digest of the protocol: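 Where used, the ECE-1 inhibitor (100 μM) was preincubated with enzyme on ice for 30 min at matching pH before substrate was added. Products were resolved by reversed-phase HPLC and identified by MALDI TOF/TOF mass spectrometry.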

Series [2] relates to HEK cells. In words: BK-induced Ca2+ signaling, desensitization and resensitization. It counts as cell-based, human. The conditions noted are these: SM-19712 10 μM; for Effect on response to a single BK challenge ([Ca2+]i): BK 100 nM, thiorphan 1 μM, phosphoramidon 1 μM. A digest of the protocol:
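HEK cells with native B2R were loaded with Fura-2AM and [Ca2+]i read at 37°C, on coverslips or in suspension. Cells were preincubated with BK 100 nM or vehicle (10 min, 37°C), washed, recovered 0–120 min, then rechallenged with BK 100 nM. SM-19712 10 μM, bafilomycin A1 0.15 or 1 μM, or DMSO was preincubated 20–60 min and kept in buffers throughout.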

In series [3] the test system is HEK-CLR-RAMP1+βARR2-GFP cells. Nature of the series: Trafficking and colocalization of β-arrestin2-GFP and CLR/RAMP1. It counts as cell-based, human. Conditions: recovery up to 4 h in CGRP-free medium. A digest of the protocol: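 HEK-CLR-RAMP1 cells transiently transfected with β-arrestin2-GFP had surface CLR (HA11) and RAMP1 (Myc) labelled. Cells were given CGRP (2 min to 1 h), washed, and recovered in CGRP-free medium for 1–4 h. SM-19712 10 μM, bafilomycin A1 0.15 or 1 μM, or DMSO was preincubated 20–60 min and kept throughout. After PFA fixation and confocal imaging, β-arrestin2/CLR endosomal colocalization coefficient was measured at 4 h recovery.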

Series [4] has as its system HEK-CLR-RAMP1 cells. In words: Endocytosis and degradation of internalized 125I-His8-CGRP. It counts as cell-based, human. The conditions noted are these: 30 min after internalization; SM-19712 10 μM, bafilomycin A1 0.15 or 1 μM.
The target in series [5] is CLR/RAMP1 (Rattus norvegicus, UniProt Q63118+Q9JJ74). In words: pH dependency of 125I-CGRP binding to CLR/RAMP1 membranes. Conditions: pH 5.5, relative to pH 7.5 (100%).
The subject of series [6] is SK-N-MC cells. In words: CGRP-induced Ca2+ signaling, desensitization and resensitization. It counts as cell-based, human. Conditions: challenge 100 nM. A digest of the protocol: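 SK-N-MC cells (endogenous CLR/RAMP1) were loaded with Fura-2AM for [Ca2+]i at 37°C. Single challenge used CGRP 100 nM. Desensitization: CGRP 100 nM or vehicle (1 h, 37°C), wash, CGRP-free recovery (4 h for resensitization), then CGRP 100 nM rechallenge. SM-19712 10 μM or DMSO was preincubated 20–60 min and kept throughout. Response was expressed as % of vehicle-treated cells.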

The subject of series [7] is HEK-CLR-RAMP1 cells. In words: CGRP-induced Ca2+ signaling, desensitization and resensitization. It counts as cell-based, human. A digest of the protocol:
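HEK-CLR-RAMP1 cells were loaded with Fura-2AM; [Ca2+]i read at 37°C. Single challenge used CGRP 30 nM. For desensitization/resensitization: CGRP 100 nM or vehicle (1 h, 37°C), wash, 0–6 h recovery, CGRP 30 nM rechallenge. Variants: SM-19712 10 μM (20–60 min preincubation, kept throughout); ECE-1 or non-targeting siRNA pools, 72 h; transient ECE-1a-d-GFP. Response given as % of vehicle-treated cells, n ≥ 3.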

In series [8] the test system is HEK-CLR-RAMP1 cells expressing ECE-1c-HSV. Nature of the series: Cell surface ECE-1c-HSV by flow cytometry. It counts as cell-based, human. The conditions noted are these: CGRP 100 nM, 30 min, 37°C. A digest of the protocol:
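HEK-CLR-RAMP1 cells transiently expressing ECE-1c-HSV were bound with goat anti-HSV (1 h, 4°C), washed, and exposed to CGRP 100 nM or vehicle (30 min, 37°C). They were then stained with FITC anti-goat (1:200, 1 h, 4°C) and analysed by flow cytometry. Secondary-only background was subtracted; surface signal was expressed relative to 4°C cells (100%).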

Series [9] has as its system rhECE-1. Nature of the series: rhECE-1. Conditions: human, 37°C, up to 720 min.
In series [10] the test system is HEK-AT1AR cells. Nature of the series: Resensitization of ATII-induced Ca2+ signaling. It counts as cell-based, human. The conditions noted are these: ATII 100 nM 1 h 37°C, wash, 2 h recovery, challenge 100 nM; unpublished data; mean ± SE. A digest of the protocol:
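HEK-AT1AR cells were exposed to ATII (100 nM) or vehicle for 1 h at 37°C, washed, and allowed to recover in agonist-free medium at 37°C. They were then rechallenged with ATII (100 nM) while [Ca2+]i was measured. The [Ca2+]i change is expressed as % of the vehicle-pretreated response. Inhibitor (10 μM) or DMSO was preincubated 20–60 min and kept in buffers throughout. Mean ± SE, n ≥ 3.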

Where [11] appears, read: peptide 250 μM, rhECE-1 83 nM, 37°C, HPLC.

“Also recorded” adds a separate entry of the source. Where a SMILES comes first, the peptide text is derived from it.

This is an account of results in publication PMC2099187 (The Journal of Cell Biology, 2007).

Sequence of CLR/RAMP1 (Q63118 24-464): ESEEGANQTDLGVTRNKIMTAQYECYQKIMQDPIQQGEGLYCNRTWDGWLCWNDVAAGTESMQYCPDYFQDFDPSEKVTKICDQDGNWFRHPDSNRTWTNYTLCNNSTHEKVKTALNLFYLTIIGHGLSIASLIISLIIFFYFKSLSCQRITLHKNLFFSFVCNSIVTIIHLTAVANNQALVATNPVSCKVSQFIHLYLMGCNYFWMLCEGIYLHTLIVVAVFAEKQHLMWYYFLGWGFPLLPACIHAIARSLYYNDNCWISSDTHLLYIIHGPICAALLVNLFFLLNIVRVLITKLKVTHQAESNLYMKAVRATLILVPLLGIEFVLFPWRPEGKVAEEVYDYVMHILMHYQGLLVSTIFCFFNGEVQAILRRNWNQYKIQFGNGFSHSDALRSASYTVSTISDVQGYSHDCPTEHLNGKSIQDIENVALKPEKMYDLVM
Sequence of CLR/RAMP1 (Q9JJ74 27-148): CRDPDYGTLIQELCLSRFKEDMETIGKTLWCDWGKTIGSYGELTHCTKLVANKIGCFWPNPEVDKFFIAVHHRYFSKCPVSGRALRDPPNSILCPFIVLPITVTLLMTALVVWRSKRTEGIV

For `NC(N)=NCCC[C@H](NC(=O)[C@H](Cc1ccccc1)NC(=O)[C@@H]1CCCN1C(=O)[C@H](CO)NC(=O)[C@H](Cc1ccccc1)NC(=O)CNC(=O)[C@@H]1CCCN1C(=O)[C@@H]1CCCN1C(=O)[C@@H](N)CCCN=C(N)N)C(=O)O` [BK, bradykinin] (H-RPPGFSPFR-OH), in series [1] (setting [11]), the “Degradation of peptide by 83 nM rhECE-1 at pH 5.5 or 7.4” value (“Degradation … at pH 5.5 or 7.4” for short) was “degraded BK at pH 5.5 and 7.4”. Further, the “pH dependence of the rate of degradation by rhECE-1” value in series [1] (rhECE-1 83 nM, pH 5.5 versus pH 7.4, 37°C, HPLC) is given as “faster at pH 5.5”.

For the compound `CO/C1=C\C(C)=C\[C@@H](C)[C@@H](O)[C@@H](C)C/C(C)=C/C=C/[C@H](OC)[C@@H]([C@@H](C)[C@@H](O)[C@H](C)[C@@]2(O)C[C@@H](O)[C@H](C)[C@@H](C(C)C)O2)OC1=O` [bafilomycin A1], the “Effect on desensitization of BK-induced Ca2+ signaling” value in series [2] (bafilomycin A1 0.15 or 1 μM) was “had no effect”. The “Effect on resensitization of BK-induced Ca2+ signaling” value in series [2] (bafilomycin A1 0.15 or 1 μM, 0–120 min recovery) is given as “had no effect”. Besides, the “Effect on localization of CLR (RAMP1) and β-arrestin2 during recovery” value in series [3] was “caused retention of CLR, RAMP1, and β-arrestin2 in endosomes for up to 4 h recovery”. Besides, the “Effect on degradation of internalized 125I-His8-CGRP” value in [4] was “prevented degradation”.

For the compound `CC(C)C[C@H](NP(=O)(O)O[C@@H]1O[C@@H](C)[C@H](O)[C@@H](O)[C@H]1O)C(=O)N[C@@H](Cc1c[nH]c2ccccc12)C(=O)O` [phosphoramidon], in series [2], the “Effect on response to a single BK challenge ([Ca2+]i)” value is given as “did not affect responses to a single BK challenge”.

With `O=C(O)CNC(=O)C(CS)Cc1ccccc1` (centres unmarked) [thiorphan], the “Effect on response to a single BK challenge ([Ca2+]i)” value in [2] was “did not affect responses to a single BK challenge”.

With Calcitonin gene-related peptide [CGRP], in series [5], the “Peptide bound to CLR/RAMP1 at endosomal pH 5.5” value was roughly 20%. Moreover, the “Desensitization of responses to CGRP by preincubation with agonist” value in [6] (CGRP 100 nM 1 h 37°C) is “completely desensitized”. In addition, the “Resensitization of responses to CGRP” value in series [6] (after 4 h recovery, mean ± SE) turned out to be 54 ± 5%. Besides, in series [1] (pH 5.5, products CGRP[15–26], CGRP[27–37], CGRP[1–24], CGRP[1–26]), the “Bonds hydrolysed by rhECE-1 (major products separated by HPLC)” value is “Gly^14-Leu^15, Lys^24-Asp^25, and Asn^26-Phe^27”. The “Degradation of peptide by rhECE-1 at endosomal pH 5.5” value in [1] (peptide 250 μM, rhECE-1 83 or 415 nM, 37°C, 50 mM MES-KOH pH 5.5, 0–720 min, reversed-phase HPLC) is “degraded CGRP in a concentration-dependent manner”. Further, the “Degradation of peptide by rhECE-1 at extracellular fluid pH 7.4” value in series [1] (peptide 250 μM, rhECE-1, 37°C, 50 mM Tris-HCl pH 7.4, reversed-phase HPLC) was “minimal”. Further, the “Desensitization of CGRP-induced Ca2+ signals by preincubation with agonist” value in series [7] (CGRP 100 nM 1 h 37°C, 0 h recovery, challenge 30 nM) is recorded as “complete desensitization”. Besides, the “Resensitization of responses to CGRP in cells with active ECE-1” value in series [7] (CGRP 100 nM 1 h, wash, 0–6 h recovery, challenge 30 nM) is reported as “fully resensitized at 4–6 h recovery”. In [7] (after 2 h recovery, mean ± SE), the “Resensitization of CGRP-induced Ca2+ signaling, HEK cells expressing CLR/RAMP1 alone (control)” value came out at 33 ± 2%. For the same compound, in [7] (at 2 h recovery, mean ± SE), the “Resensitization of CGRP-induced Ca2+ signaling, cells overexpressing ECE-1c” value is recorded as 75 ± 5%. In addition, the “Effect on constitutive endocytosis of ECE-1c-HSV (cell surface ECE-1c)” value in series [8] is listed as “did not affect this endocytosis”.

With “SCNTATCVTHRLAGLLSRSGGVVKDNFVPTNVGSEAF-NH2”, the cleaved bond entry in series [9] is “Gly14-Leu15, major; also recorded: Lys24-Asp25, major; also recorded: Asn26-Phe27, major”.

“angiotensin (AT) I (DRVYIHPFHL; Angiotensin-1; UniProt P01019 25-34, looked up) [ATI]”: in series [1] (setting [11]), the “Degradation … at pH 5.5 or 7.4” value was “degraded ATI under the same conditions”.

As to “angiotensin II (DRVYIHPF; Angiotensin-2; UniProt P01019 25-32, looked up) [ATII]”, the “Degradation … at pH 5.5 or 7.4” value in [1] (setting [11]) was “no detectable degradation at up to 480 min”.

angiotensin II [ATII]: the “Resensitization of ATII-induced Ca2+ signaling at 2 h” value in series [10] was 96 ± 3%.
